# Screens: PubChem, The Scripps Research Institute Molecular Screening Center
# Hits are enriched below; roughly 2.2% of the tested compounds scored in any of these assays.
# COUP-TFII inh = inhibitors of human COUP-TFII (NR2F2); HEK293T NGFI-A luciferase reporter, luminescence; P24468; AID 686940; inhibition, % at 8.6 µM; 370,000 tested, 0.7% active;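 active means inhibition above a per-plate cutoff, mean inhibition of test wells between control levels plus 3 SD, cut at about 38% in these data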;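 further: cells cotransfected with COUP-TFII expression vector driving the NGFI-A reporter; 0% = median of COUP-TF2 test wells and 100% = reporter-only cells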
# SMARCA2 act = SMARCA2 function activation, primary screen | activation, % at 9.1 µM | 370,000 tested, 1% active | MG213 cells, MMTV-luciferase reporter, dexamethasone, overnight; in the data active means activation above about 7.8%;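 further: 0% = vehicle wells and 100% = reference activator wells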
# GalR3 antag = human GalR3 antagonism; inhibition, % at 3 µM; O60755; AID 651719; HEK293 GalR3-CNG cAMP membrane potential fluorescence; galR3 body fused to GalR1 C-terminus; 360,000 tested, 0.44% active;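 active means inhibition above the screen-wide average plus 3 SD, cut at about 13% in these data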;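 further: forskolin and galanin both at EC90 stimulate the cells; cAMP rise reported by CNG channel membrane potential dye signal; 0% = forskolin plus galanin with DMSO and 100% = forskolin alone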
# NR2E3 ag-1 = activates human NR2E3 receptor. CHO-S Gal4-NCOR/VP16-NR2E3 two-hybrid, luciferase. inhibition of corepressor binding, % at 3.98 µM. Q9Y5X4. 360,000 tested, 0.35% active;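 active means inhibition above the mean of all tested compounds plus 3 SD, cut at about 70% in these data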;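 further: 0% = DMSO with NR2E3 transfected cells and 100% = cells lacking NR2E3 construct; higher means lower luciferase signal from less NR2E3 corepressor binding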
# Target sequence (Q9Y5X4 whole entry, looked up, the tested form may be a part): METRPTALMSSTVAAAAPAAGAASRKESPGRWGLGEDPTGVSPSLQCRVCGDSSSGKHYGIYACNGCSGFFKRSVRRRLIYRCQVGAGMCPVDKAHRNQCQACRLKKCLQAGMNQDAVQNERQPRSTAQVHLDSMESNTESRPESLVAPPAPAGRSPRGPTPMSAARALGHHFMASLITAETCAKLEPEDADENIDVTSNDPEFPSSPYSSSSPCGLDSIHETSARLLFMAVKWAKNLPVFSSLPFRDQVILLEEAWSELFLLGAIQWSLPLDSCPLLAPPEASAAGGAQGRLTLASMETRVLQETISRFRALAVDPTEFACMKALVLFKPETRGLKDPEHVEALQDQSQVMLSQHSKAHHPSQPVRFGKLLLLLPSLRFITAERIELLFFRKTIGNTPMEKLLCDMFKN
# NR2E3 ag-2 = activates human photoreceptor nuclear receptor NR2E3; inhibition of corepressor binding, % at 4.78 µM; AID 2300; GST-NR2E3/biotin-RetCOR TR-FRET, 1536-well; Q9Y5X4; 320,000 tested, 0.12% active;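 active means percent inhibition above the cutoff of mean plus 3 SD of all tested compounds, set per screening campaign, cut at about 20% in these data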;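 further: 0% = DMSO wells and 100% = biotin wells as full block of FRET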
#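 Test system – NR2E3–RetCOR corepressor complex · Quantity – NR2E3 fusion 1.35 nM · Buffer or medium – Tris pH 7.5 · Incubation – Compound–protein incubation for 5 h at 4 °C · Technique – TR-FRET, Eu(K)-anti-GST donor, streptavidin-D2 acceptor, ex 340, em 617/671 nm · Evaluation – percent inhibition of 671/617 nm emission ratio versus biotin and DMSO controls · Plate – 1536-well format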
# Gal4-VP16 ctr = counter-screen for COUP-TFII antagonists: inhibitors of VP16. inhibition, % at 8.5 µM. 2,500 tested, 25% active. HEK293 Gal4-VP16 luciferase reporter, luminescence. shares compounds with COUP-TFII inh; in the data active means inhibition above about 13%
# COUP-TFII conf = confirmation of human COUP-TFII (NR2F2) inhibitors. inhibition, % at 8.5 µM. shares compounds with COUP-TFII inh. HEK293 NGFI-A luciferase reporter, luminescence. 2,500 tested, 45% active;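 active means mean inhibition over three repeats above a set limit taken from the earlier primary screen, cut at about 38% in these data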;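 further: 100% = cells given the luciferase reporter alone without the COUP-TF2 vector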
# * hit, by the source's call; . = no result shown.
SMILES,COUP-TFII inh,SMARCA2 act,GalR3 antag,NR2E3 ag-1,NR2E3 ag-2,Gal4-VP16 ctr,COUP-TFII conf
COc1ccc(CN2Cc3cnnn3-c3ccccc3C2c2ccccc2)cc1 (stereo unspecified),10,-3,-7,-44,.,.,.
Cc1ccc(-c2cc(-c3ccc(C)cc3)[n+](C)o2)cc1,69*,-11,-7,-16,-8,6,56*
CC(=O)c1cn(CCCOc2ccccc2)c2ccccc12,45*,-6,-3,6,6,-7,10
CC(C)(C)n1nnnc1C1CN=C(c2ccccc2)c2ccccc2N1 (stereo unspecified),-3,0,.,.,.,.,.
COC(=O)[C@@]1(O)c2c(oc3cccc(O)c3c2=O)C=C[C@H]1O,-18,-6,.,.,.,.,.
COc1ccc(CN2Cc3cnnn3-c3ccccc3C2C#N)cc1 (stereo unspecified),59*,-4,-5,21,.,26*,13
O=C(NCCN1CCC2(CC1)C(=O)NCN2c1ccccc1)c1cccnc1Cl,4,-1,-6,.,.,.,.
CC(=O)N1c2ccccc2C(c2ccccc2)=NCC1C(=O)NC1CCCCC1 (stereo unspecified),-7,2,.,.,.,.,.
Cc1cc(O)c2c(c1)C(=O)[C@@]13C(=C2O)C(=O)[C@H]2C(O)[C@@H]1[C@H]1C(O)[C@@H]3C(=O)C3=C(O)c4c(O)cc(C)cc4C(=O)[C@@]312 (stereo partly specified),41*,-5,.,.,.,6,28
CCN(CC)C1=NC(=[N+](CC)CC)c2ccccc21,45*,-5,-4,-3,5,12,52*
CC[C@@H]1C[C@H]2CC[C@H](O2)[C@H](C)C(=O)O[C@@H](C)C[C@@H]2CC[C@@H](O2)[C@@H](C)C(=O)O[C@H](C)C[C@H]2CC[C@H](O2)[C@H](C)C(=O)O[C@@H](C)C[C@@H]2CC[C@@H](O2)[C@@H](C)C(=O)O1,85*,-6,-1,.,.,24*,72*
CCC(c1nnnn1C1CCCC1)N1CCC2(CC1)C(=O)NCN2c1ccccc1 (stereo unspecified),-8,-4,-5,-4,.,.,.
